Here are results for 16 compounds from ChEMBL document CHEMBL1154113, “Synthesis, cannabinoid receptor affinity, molecular modeling studies and in vivo pharmacological evaluation of new substituted 1-aryl-5-(1H-pyrrol-1-yl)-1H-pyrazole-3-carboxamides. 2. Effect of the 3-carboxamide substituent on the affinity and selectivity profile” (Bioorg Med Chem, 2009).

The source made the active and inactive calls. The calls are words filed in the database; no cut-off is given here.

For one test, the species on record is Homo sapiens. Kind of test: Selectivity index, ratio of Ki for human recombinant CB2 receptor to Ki for human recombinant CB1 receptor.
In test [1] the test system is Rattus norvegicus. In words: Reduction in cumulative food intake in Wistar rat at 1 mg/kg, ip measured 360 mins after lights off. It is filed as functional. Summed up:
(§1)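 Adult male Wistar rats, about 400 g, housed singly under an inverted 12:12 h cycle, with free access to chow and water. Groups of n = 6–8 were matched on body weight and intake and given 0, 0.1, 1 or 10 mg/kg ip, suspended in saline with a few drops of Tween 80, 30 min before lights off. Food and water were weighed at 60–360 and 1440 min. Newman–Keuls test against vehicle.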

Test [2] deals with Rattus norvegicus. Kind of test: Reduction in cumulative food intake in Wistar rat at 10 mg/kg, ip measured 360 mins after lights off. It is filed as functional. The note with it: 6 h, route intraperitoneal. Summed up: as §1
Test [3] deals with Rattus norvegicus. Kind of test: Reduction in food intake in Wistar rat at 1 mg/kg, ip after 1440 mins. It is filed as functional, organism-based. Further details: dose 1 mg/kg. Summed up: as §1
Test [4] concerns Rattus norvegicus. Kind of test: Reduction in food intake in Wistar rat at 10 mg/kg, ip after 1440 mins. It is filed as functional, organism-based. More on the design: dose 10 mg/kg. The procedure, abridged:
as §1

For test [5], the system named is Rattus norvegicus. In words: Reduction in cumulative water intake in Wistar rat at 0.1 to 10 mg/kg, ip measured 360 mins after lights off. It is filed as functional, organism-based. Summed up:
as §1

Test [6] relates to Rattus norvegicus. In words: Reduction in cumulative water intake in Wistar rat at 0.1 to 10 mg/kg, ip after 1440 mins. It is filed as functional, organism-based. Summed up:
as §1

In the next test the target is Cannabinoid receptor 1 (Homo sapiens, UniProt P21554). Kind of test: biochemical. It is filed as cell-based, HEK293.
The target of another test is Cannabinoid receptor 2 (Homo sapiens, UniProt P34972). Kind of test: Displacement of [3H]CP-55940 from human recombinant CB2 receptor expressed in HEK cells. It is filed as cell-based, HEK293. (In general: In a radioligand displacement assay an active substance lowers the binding of a labelled ligand.)
Test [7] has as its system Rattus norvegicus. Kind of test: Reduction in cumulative food intake in Wistar rat at 10 mg/kg, ip measured 60 mins after lights off relative to control. It is filed as functional. The note with it: 1 h, route intraperitoneal. Summed up: as §1

Cannabinoid receptor 2, sequence (P34972 whole entry): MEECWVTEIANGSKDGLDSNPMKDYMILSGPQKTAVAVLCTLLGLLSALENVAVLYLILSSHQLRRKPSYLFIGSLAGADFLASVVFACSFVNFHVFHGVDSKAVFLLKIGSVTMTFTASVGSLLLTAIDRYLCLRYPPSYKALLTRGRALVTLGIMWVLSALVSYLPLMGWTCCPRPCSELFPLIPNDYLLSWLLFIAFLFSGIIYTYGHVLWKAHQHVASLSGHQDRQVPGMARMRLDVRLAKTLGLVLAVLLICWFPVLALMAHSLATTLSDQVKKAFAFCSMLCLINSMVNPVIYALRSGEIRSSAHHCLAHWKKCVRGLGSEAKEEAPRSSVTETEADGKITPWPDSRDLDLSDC
Cannabinoid receptor 1, sequence (P21554 whole entry): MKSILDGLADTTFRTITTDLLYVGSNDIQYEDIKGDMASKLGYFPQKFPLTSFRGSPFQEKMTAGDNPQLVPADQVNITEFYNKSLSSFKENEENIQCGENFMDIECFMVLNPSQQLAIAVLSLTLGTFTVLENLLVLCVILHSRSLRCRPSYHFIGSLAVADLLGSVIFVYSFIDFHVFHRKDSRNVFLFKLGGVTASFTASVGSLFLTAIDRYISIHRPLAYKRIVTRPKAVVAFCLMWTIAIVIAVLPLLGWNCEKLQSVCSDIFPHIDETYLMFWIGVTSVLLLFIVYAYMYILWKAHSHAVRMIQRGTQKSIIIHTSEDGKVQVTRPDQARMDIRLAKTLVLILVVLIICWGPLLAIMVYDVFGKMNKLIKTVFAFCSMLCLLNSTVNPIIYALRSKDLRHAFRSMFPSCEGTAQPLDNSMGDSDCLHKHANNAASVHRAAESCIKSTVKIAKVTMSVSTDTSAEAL

Turning to `Cc1c(C(=O)NCc2ccc(Cl)c(Cl)c2)nn(-c2ccc(Cl)cc2Cl)c1-n1c(C)ccc1C`, the Ratio Ki in the test listed under Homo sapiens was found to be 141. In addition, testing at 1 mg/kg with Rattus norvegicus [1] (6 h, route intraperitoneal) gave an inhibition in vivo of 15%. The same compound came in with an inhibition in vivo at 10 mg/kg in the test on Rattus norvegicus [2] of 25%. Further, the result in the test with Rattus norvegicus [3] and in the test with Rattus norvegicus [4] was Active. The result in the test with Rattus norvegicus [5] and in the test with Rattus norvegicus [6] was inactive.
On to `Cc1c(C(=O)NCCc2ccc(Cl)cc2)nn(-c2ccc(F)cc2F)c1-n1c(C)ccc1C`, for which the Ki on Cannabinoid receptor 1 is 50 nM; on Cannabinoid receptor 2, above 3940 nM. The Ratio Ki in the test listed under Homo sapiens was above 78.8. In addition, the result with Rattus norvegicus [1] and in the test with Rattus norvegicus [4] was Active. For the same compound, the inhibition in vivo at 10 mg/kg with Rattus norvegicus [2] stood at 25%; in the test with Rattus norvegicus [7] it was 40%. The outcome with Rattus norvegicus [5] and in the test on Rattus norvegicus [6] was inactive.
For `Cc1c(C(=O)NC2CCCCCC2)nn(-c2ccc(F)cc2F)c1-n1cccc1`, the Ki was 560 nM on Cannabinoid receptor 1 and 200 nM at Cannabinoid receptor 2. In the test listed under Homo sapiens, the Ratio Ki was determined as 0.36.
Turning to `Cc1c(C(=O)N[C@H](C)C2CCCCC2)nn(-c2ccc(Cl)c(Cl)c2)c1-n1cccc1`, the Ki at Cannabinoid receptor 1 stood at 14 nM; at Cannabinoid receptor 2, 1.6 nM. The Ratio Ki in the test filed under Homo sapiens was 0.11.
In the same order, the values of `COc1cc(CNC(=O)c2nn(-c3ccc(Cl)cc3Cl)c(-n3c(C)ccc3C)c2C)c(Br)c(OC)c1OC` are 144 nM, 553 nM and 3.84.
In the same order, the values of `COc1cc(CNC(=O)c2nn(-c3ccc(F)cc3F)c(-n3cccc3)c2C)c(Br)c(OC)c1OC` are 345 nM, 739 nM and 2.14.
Regarding `Cc1c(C(=O)Nc2ccc(Cl)cc2)nn(-c2ccc(F)cc2F)c1-n1cccc1`, the figures for the Ki at Cannabinoid receptor 1 and on Cannabinoid receptor 2 were 2100 nM and above 3940 nM, respectively. In addition, the Ratio Ki in the test listed under Homo sapiens turned out to be 3.76.
In the same order, the values of `Cc1c(C(=O)NC2CCCCCC2)nn(-c2ccc(Cl)c(Cl)c2)c1-n1cccc1` are 5.6 nM, 1.3 nM and 0.23.
`Cc1c(C(=O)Nc2ccc(Cl)cc2)nn(-c2ccc(F)cc2F)c1-n1c(C)ccc1C`: the Ki was 560 nM at Cannabinoid receptor 1 and above 3940 nM at Cannabinoid receptor 2. Moreover, the Ratio Ki in the test filed under Homo sapiens is above 7.04.
Take `Cc1c(C(=O)NCCc2ccc(Cl)cc2)nn(-c2ccc(Cl)c(Cl)c2)c1-n1cccc1`: the inhibition constant Ki at Cannabinoid receptor 1 came out at 240 nM; on Cannabinoid receptor 2, 1200 nM. Besides, the Ratio Ki in the test filed under Homo sapiens is 5.
Take `Cc1c(C(=O)NCCc2ccc(Cl)cc2)nn(-c2ccc(Cl)c(Cl)c2)c1-n1c(C)ccc1C`: the Ki is 390 nM at Cannabinoid receptor 1 and above 3940 nM at Cannabinoid receptor 2. The Ratio Ki in the test listed under Homo sapiens is above 10.1.
Take `Cc1c(C(=O)NC2CCCC2)nn(-c2ccc(Cl)cc2Cl)c1-n1c(C)ccc1C`: the Ki came out at 150 nM at Cannabinoid receptor 1 and 310 nM on Cannabinoid receptor 2. Besides, in the test filed under Homo sapiens, the Ratio Ki came to 2.07.
Consider `Cc1c(C(=O)NC2CCCCCC2)nn(-c2ccc(F)cc2F)c1-n1c(C)ccc1C`, for which the inhibitory constant (Ki) on Cannabinoid receptor 1 came out at 56 nM; on Cannabinoid receptor 2, 110 nM. In addition, in the test listed under Homo sapiens, the Ratio Ki was found to be 1.96.
As for `Cc1c(C(=O)NCCc2ccc(Cl)c(Cl)c2)nn(-c2ccc(F)cc2F)c1-n1c(C)ccc1C`, the Ki at Cannabinoid receptor 1 is 54 nM; on Cannabinoid receptor 2, above 3940 nM. Further, in the test listed under Homo sapiens, the Ratio Ki is above 73.
As to `Cc1c(C(=O)NCCc2ccc(Cl)cc2Cl)nn(-c2ccc(F)cc2F)c1-n1c(C)ccc1C`, the inhibitory constant (Ki) on Cannabinoid receptor 1 stood at 41 nM; on Cannabinoid receptor 2, 721 nM. The Ratio Ki in the test filed under Homo sapiens turned out to be 17.6.
For the compound `Cc1c(C(=O)NC23CC4CC(CC(C4)C2)C3)nn(-c2ccc(Cl)c(Cl)c2)c1-n1cccc1`, the Ki on Cannabinoid receptor 1 is 31 nM; at Cannabinoid receptor 2, 20 nM. Also, the Ratio Ki in the test listed under Homo sapiens stood at 0.65.

A word on the inhibition in vivo: it is the share of the control response that was lost under treatment. Read a high inhibition in vivo as a response far below the control. One may read the Ki as a measure of affinity in units of concentration, obtained from inhibition or displacement.
